We go through 15 compounds from ChEMBL document CHEMBL1141940, “N-[(3S)-1-benzylpyrrolidin-3-yl]-(2-thienyl)benzamides: human dopamine D4 ligands with high affinity for the 5-HT2A receptor” (Bioorg Med Chem Lett, 2005).

For assay [1], the target named is T1, D(4) dopamine receptor (Homo sapiens, UniProt P21917).
T1 sequence (P21917 whole entry): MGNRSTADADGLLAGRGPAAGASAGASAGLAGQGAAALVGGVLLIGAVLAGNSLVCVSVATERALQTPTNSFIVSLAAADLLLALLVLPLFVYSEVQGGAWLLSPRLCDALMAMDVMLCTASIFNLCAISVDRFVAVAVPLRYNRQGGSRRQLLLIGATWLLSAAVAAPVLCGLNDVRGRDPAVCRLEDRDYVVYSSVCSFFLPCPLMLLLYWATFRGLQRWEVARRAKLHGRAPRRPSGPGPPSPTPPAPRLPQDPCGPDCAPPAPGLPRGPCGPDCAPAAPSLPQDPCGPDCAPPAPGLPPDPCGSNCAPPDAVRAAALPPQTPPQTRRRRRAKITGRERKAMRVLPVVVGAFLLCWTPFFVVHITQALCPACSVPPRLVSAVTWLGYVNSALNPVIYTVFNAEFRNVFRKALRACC
Put plainly: Displacement of [3H]spiperone from cloned human dopamine D4.2 receptor in […] cells. Type of assay: cell-based. The method in brief: (§1)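 […] cells stably transfected with cloned receptor: hD4 (D4.2 subtype) with [3H]spiperone, h5-HT2A with [3H]ketanserin. Non-specific binding was defined with methysergide. Ki came from Cheng–Prusoff conversion and is the mean of at least two independent determinations ± SEM.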
For orientation: In a radioligand displacement assay an active substance lowers the binding of a labelled ligand.

The target of assay [2] is T2, 5-hydroxytryptamine receptor 2A (Homo sapiens, UniProt P28223). The assay is described as follows: Inhibitory activity against cloned human 5HT2A receptor in […] cells at 100 nM. Type of assay: cell-based.
The target in assay [3] is T3, D(2) dopamine receptor (Homo sapiens, UniProt P14416). Put plainly: Inhibitory activity against human dopamine D2(short) receptor in rat pituitary GH4C1 cells at 100 nM. Type of assay: cell-based. Conditions: Pituitary gland cell.
Assay [4] concerns the target T4, Adrenergic receptor alpha-1 (Rattus norvegicus) (UniProt P15823+P23944+P43140). The assay is described as follows: Inhibitory activity against adrenergic alpha1 receptor in rat frontal cortex tissue at 100 nM. Type of assay: tissue-based.
Assay [5] addresses T2, 5-hydroxytryptamine receptor 2A. Put plainly: Displacement of [3H]ketanserin from cloned human 5HT2A receptor in […] cells. Type of assay: cell-based. The method in brief:
as §1

The target of assay [6] is T3, D(2) dopamine receptor. The assay is described as follows: Displacement of [3H]spiperone from human dopamine D2(short) receptor in rat pituitary GH4C1 cells. The format is cell-based, Pituitary gland cell. A digest of the protocol:
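Rat pituitary GH4C1 cells stably expressing cloned hD2 (short isoform), with [3H]spiperone displacement. Non-specific binding was defined with […]. Ki was calculated by Cheng–Prusoff transformation.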

The target in assay [7] is T5, Adrenergic receptor alpha-1 (Rattus norvegicus, UniProt P15823+P23944+P43140).
T5 sequence (P15823 whole entry): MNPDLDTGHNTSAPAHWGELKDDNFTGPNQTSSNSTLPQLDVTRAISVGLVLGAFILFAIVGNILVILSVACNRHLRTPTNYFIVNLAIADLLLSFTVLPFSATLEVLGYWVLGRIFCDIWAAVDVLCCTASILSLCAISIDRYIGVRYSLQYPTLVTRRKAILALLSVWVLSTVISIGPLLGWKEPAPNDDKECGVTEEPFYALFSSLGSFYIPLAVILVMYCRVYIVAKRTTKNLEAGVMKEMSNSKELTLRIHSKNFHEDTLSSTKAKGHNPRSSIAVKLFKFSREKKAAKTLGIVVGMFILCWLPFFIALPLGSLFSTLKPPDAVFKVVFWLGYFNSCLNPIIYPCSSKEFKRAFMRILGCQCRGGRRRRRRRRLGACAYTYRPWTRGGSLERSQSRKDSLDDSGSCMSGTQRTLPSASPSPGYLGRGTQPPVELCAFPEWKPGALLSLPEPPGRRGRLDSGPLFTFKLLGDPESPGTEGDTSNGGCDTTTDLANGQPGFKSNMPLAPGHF
T5 sequence (P23944 whole entry): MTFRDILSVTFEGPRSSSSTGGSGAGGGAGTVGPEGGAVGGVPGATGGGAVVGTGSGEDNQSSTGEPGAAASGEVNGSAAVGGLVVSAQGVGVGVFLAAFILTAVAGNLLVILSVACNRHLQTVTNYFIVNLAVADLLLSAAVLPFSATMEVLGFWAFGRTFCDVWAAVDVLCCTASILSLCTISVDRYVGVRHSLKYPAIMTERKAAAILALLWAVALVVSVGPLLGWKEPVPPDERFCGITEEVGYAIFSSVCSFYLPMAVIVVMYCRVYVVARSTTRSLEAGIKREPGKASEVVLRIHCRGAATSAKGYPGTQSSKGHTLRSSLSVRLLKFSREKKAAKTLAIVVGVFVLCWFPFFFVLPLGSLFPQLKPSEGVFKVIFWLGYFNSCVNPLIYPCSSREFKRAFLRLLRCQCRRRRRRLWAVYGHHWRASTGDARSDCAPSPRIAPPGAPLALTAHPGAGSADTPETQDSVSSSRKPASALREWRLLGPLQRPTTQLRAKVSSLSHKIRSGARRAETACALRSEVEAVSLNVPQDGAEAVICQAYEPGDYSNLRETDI
T5 sequence (P43140 whole entry): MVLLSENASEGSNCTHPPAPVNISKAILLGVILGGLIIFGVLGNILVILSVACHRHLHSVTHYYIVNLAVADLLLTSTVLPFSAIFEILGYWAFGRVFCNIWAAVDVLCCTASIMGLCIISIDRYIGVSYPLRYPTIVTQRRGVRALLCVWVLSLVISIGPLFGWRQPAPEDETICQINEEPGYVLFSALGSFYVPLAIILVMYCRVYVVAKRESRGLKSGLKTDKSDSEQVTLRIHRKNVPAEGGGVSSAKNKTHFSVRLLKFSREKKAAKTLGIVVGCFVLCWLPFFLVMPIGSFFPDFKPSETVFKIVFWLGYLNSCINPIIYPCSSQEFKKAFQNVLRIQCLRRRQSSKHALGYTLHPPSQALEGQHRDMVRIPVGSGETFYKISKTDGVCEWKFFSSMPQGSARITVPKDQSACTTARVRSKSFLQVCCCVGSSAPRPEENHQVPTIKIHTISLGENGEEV
The assay is described as follows: Displacement of 7-methoxy-[3H]prazosin from adrenergic alpha-1 receptor in rat frontal cortex tissue. Type of assay: tissue-based. A digest of the protocol:
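Rat frontal cortex tissue as receptor source, with 7-methoxy-[3H]prazosin as radioligand. Non-specific binding was defined with […]. Ki was obtained by Cheng–Prusoff transformation and reported as the mean of at least two independent determinations ± SEM.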

Assay [8] concerns the target T4, Adrenergic receptor alpha-1 (Rattus norvegicus). Put plainly: Inhibitory activity against adrenergic alpha-1 receptor in rat frontal cortex tissue at 1 uM. Type of assay: tissue-based.

T3 sequence (P14416 whole entry): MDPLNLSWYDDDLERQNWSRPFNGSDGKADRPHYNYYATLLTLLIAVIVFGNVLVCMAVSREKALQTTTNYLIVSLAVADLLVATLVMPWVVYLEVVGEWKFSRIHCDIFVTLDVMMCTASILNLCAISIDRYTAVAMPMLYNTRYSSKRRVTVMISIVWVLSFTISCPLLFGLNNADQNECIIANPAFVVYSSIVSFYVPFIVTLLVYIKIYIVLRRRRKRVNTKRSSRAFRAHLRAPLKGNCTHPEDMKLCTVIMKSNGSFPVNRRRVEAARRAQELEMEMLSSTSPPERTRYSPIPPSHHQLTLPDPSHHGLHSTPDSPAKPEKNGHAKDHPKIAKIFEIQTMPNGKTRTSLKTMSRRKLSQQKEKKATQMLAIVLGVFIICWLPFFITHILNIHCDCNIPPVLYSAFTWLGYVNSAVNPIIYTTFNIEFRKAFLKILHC
T2 sequence (P28223 whole entry): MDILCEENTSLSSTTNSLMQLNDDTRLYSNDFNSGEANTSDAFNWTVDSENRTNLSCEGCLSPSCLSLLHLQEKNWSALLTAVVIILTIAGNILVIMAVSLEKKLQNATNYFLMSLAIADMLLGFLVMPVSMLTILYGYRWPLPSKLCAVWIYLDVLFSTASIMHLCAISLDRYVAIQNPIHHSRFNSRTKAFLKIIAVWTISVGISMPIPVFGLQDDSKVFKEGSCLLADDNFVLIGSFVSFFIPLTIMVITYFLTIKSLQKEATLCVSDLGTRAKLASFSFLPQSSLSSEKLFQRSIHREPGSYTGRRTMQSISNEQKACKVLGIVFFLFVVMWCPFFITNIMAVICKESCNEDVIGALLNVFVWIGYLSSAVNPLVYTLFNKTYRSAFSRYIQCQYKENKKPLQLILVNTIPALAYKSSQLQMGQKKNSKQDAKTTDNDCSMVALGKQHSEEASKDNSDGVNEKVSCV

Usually Ki stands for a dissociation constant, usually derived from enzyme kinetics or from competition with a known ligand. Higher therefore signals lower affinity. As usually defined, the inhibition is the drop in the measured response relative to a control, in per cent. Lower therefore signals little suppression. In turn, `O=C(N[C@H]1CCN(Cc2cccc(C(F)(F)F)c2)C1)c1ccc(-c2cccs2)cc1` returned a Ki in assay [1] of 22 nM. The inhibition is 76% in assay [2], 0% in assay [3] and 0% in assay [4].

In turn, `O=C(N[C@H]1CCN(Cc2ccccc2)C1)c1ccc(-c2cccs2)cc1` came in with a Ki in assay [5] of 1.8 nM.

In the case of `O=C(N[C@H]1CCN(Cc2ccc(Cl)c(Cl)c2)C1)c1ccc(-c2cccs2)cc1`, the Ki in assay [1] was 15 nM; in assay [5], 22 nM; in assay [6], 29000 nM; in assay [7], 5000 nM.

As for `O=C(N[C@H]1CCN(Cc2ccc(OC(F)(F)F)cc2)C1)c1ccc(-c2cccs2)cc1`, the Ki came to 78 nM in assay [1], 140 nM in assay [5] and 16000 nM in assay [7]. This compound also came in with an inhibition in assay [3] of 7%.

For the compound `O=C(N[C@H]1CCN(Cc2ccccc2F)C1)c1ccc(-c2cccs2)cc1`, the results for the Ki in assay [1], in assay [6] and in assay [7] were 33 nM, 38000 nM and 6900 nM, respectively. Further, in assay [2], the inhibition was determined as 89%.

Regarding `O=C(N[C@H]1CCN(Cc2ccc(C(F)(F)F)cc2)C1)c1ccc(-c2cccs2)cc1`, the Ki in assay [1] turned out to be 14 nM; in assay [5], 130 nM. In addition, the inhibition in assay [3] worked out at 7%; in assay [8], 2%.

As to `O=C(N[C@H]1CCN(Cc2ccc(F)cc2)C1)c1ccc(-c2cccs2)cc1`, the inhibition constant (Ki) in assay [1] was found to be 5 nM; in assay [5], 14 nM; in assay [6] it was 1500 nM; in assay [7], 420 nM.

In the case of `O=C(N[C@H]1CCN(Cc2ccc(OC(F)(F)F)cc2)C1)c1cccc(-c2cccs2)c1`, the Ki in assay [1] was 52 nM; in assay [5], 5600 nM; in assay [6], 500 nM; in assay [7] it was 1200 nM.

For the compound `COc1cccc(CN2CC[C@H](NC(=O)c3ccc(-c4cccs4)cc3)C2)c1`, the inhibitory constant (Ki) in assay [1] was found to be 14 nM; in assay [5] it was 22 nM; in assay [6], 4460 nM; in assay [7] it was 920 nM.

On to `O=C(N[C@H]1CCN(Cc2ccccc2)C1)c1cccc(-c2cccs2)c1`, for which, in assay [5], the affinity corresponds to a Ki of 460 nM.

As to `O=C(N[C@H]1CCN(Cc2ccc3c(c2)OCO3)C1)c1ccc(-c2cccs2)cc1`, the Ki in assay [1] was 7 nM; in assay [6] it was 1800 nM; in assay [7], 400 nM. For the same compound, in assay [2], the inhibition was determined as 89%.

For `O=C(N[C@H]1CCN(Cc2ccc(C(F)(F)F)cc2)C1)c1cccc(-c2cccs2)c1`, the Ki in assay [1] was 21 nM; in assay [5], 740 nM; in assay [6], 1300 nM; in assay [7], 360 nM.

`O=C(N[C@H]1CCN(Cc2ccc(Cl)cc2)C1)c1cccc(-c2cccs2)c1`: the Ki was determined as 16 nM in assay [1], 1100 nM in assay [5], 230 nM in assay [6] and 220 nM in assay [7].

For `O=C(N[C@H]1CCN(Cc2ccc(F)c(F)c2)C1)c1ccc(-c2cccs2)cc1`, the Ki is 14 nM in assay [1], 16 nM in assay [5], 18000 nM in assay [6] and 10000 nM in assay [7].

`Cc1ccc(CN2CC[C@H](NC(=O)c3cccc(-c4cccs4)c3)C2)cc1`: the Ki in assay [1] was 4 nM; in assay [5], 610 nM; in assay [6], 60 nM; in assay [7], 80 nM.
